Laboratory results taken from ChEMBL document CHEMBL1154451, “Simple and efficient synthesis of novel glycosyl thiourea derivatives as potential antitumor agents” (Eur J Med Chem, 2008).

Key:
[1] = Cytotoxicity against human PG cells after 48 hrs by MTT assay; format: functional, cell-based
Method in brief: (§1)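 Tumour cells seeded at 3–5 × 10⁴ cells/mL and cultured 24 h, then medium containing test compound at various concentrations added (plain medium for controls). Exposure 48 h, followed by MTT read-out with absorbance measured at 490 nm. EC50 values reported; compounds tested up to […].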

Bel-7402 = test: Cytotoxicity against human Bel7402 cells after 48 hrs by MTT assay; format: functional, cell-based; settings: Bel-7402, 48 h; method in brief: as §1

Cc1cn([C@H]2C[C@H](N=[N+]=[N-])[C@@H](CO)O2)c(=O)[nH]c1=O [ZIDOVUDINE]
EC50 [1]: 0.58 µM
EC50 (Bel-7402): 4.62 µM
